Test [1] addresses T1, Tyrosine-protein phosphatase non-receptor type 1 (Homo sapiens, UniProt P18031).
T1 sequence (P18031 whole entry): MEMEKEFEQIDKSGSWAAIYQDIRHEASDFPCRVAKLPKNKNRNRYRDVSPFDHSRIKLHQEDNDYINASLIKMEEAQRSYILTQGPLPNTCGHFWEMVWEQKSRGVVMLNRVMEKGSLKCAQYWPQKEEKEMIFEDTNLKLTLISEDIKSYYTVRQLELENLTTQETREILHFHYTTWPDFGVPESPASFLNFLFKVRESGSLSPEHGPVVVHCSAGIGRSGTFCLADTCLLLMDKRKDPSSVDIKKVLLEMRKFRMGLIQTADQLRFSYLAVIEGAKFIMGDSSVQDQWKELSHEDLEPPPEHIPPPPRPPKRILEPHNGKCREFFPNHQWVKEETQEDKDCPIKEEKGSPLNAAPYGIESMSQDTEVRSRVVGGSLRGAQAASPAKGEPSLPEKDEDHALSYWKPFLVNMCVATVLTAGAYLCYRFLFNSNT

In test [2] the target is T2, Tyrosine-protein phosphatase non-receptor type 2 (Homo sapiens, UniProt P17706).
T2 sequence (P17706 whole entry): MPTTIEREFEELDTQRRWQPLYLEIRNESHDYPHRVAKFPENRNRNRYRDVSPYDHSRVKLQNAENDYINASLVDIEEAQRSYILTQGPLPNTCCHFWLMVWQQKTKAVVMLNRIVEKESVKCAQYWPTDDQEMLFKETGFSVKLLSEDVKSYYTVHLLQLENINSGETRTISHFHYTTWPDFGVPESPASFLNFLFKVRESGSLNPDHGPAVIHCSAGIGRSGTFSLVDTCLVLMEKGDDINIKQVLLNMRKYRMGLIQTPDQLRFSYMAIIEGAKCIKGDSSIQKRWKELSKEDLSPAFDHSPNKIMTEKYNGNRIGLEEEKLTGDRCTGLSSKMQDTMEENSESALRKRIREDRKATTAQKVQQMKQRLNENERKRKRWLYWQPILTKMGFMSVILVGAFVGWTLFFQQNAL
The test can be described thus: Inhibition of human recombinant TCPTP after 30 mins by spectrophotometry. In short, it runs like this: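 In-house human recombinant enzyme (40 ng) was preincubated with inhibitor (1% DMSO) for 10 min at 37 °C in 25 mM Hepes pH 7.0 containing 3 mM DTT, 0.15 M NaCl, 1 mM EDTA and 0.01% NP-40. Reaction was started with 2.5 mM pNPP and followed at 405 nm for 30 min at 37 °C, then quenched with NaOH. Activity came from a p-nitrophenol standard curve.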

The subject of test [3] is Mus musculus. The test can be described thus: Antidiabetic activity in ob/ob mouse assessed as fasting plasma glucose at 10 mg/kg, ip measured on day 14 (RVb = 194 +/- 17 mg/dL). It is filed as functional. The settings on record: route intraperitoneal.
For test [4], the species on record is Mus musculus. Conditions: Plasma, 10 mg/kg.
Test [5] has as its system Mus musculus. Briefly: Antidiabetic activity in ob/ob mouse assessed as fasting plasma glucose at 10 mg/kg measured on day 14 (RVb = 194 +/- 17 mg/dL).
Test [6] deals with Mus musculus. Briefly: Antidiabetic activity in ob/ob mouse assessed as whole blood glucose at 10 mg/kg, ip measured on day 10 (reference value: 138 +/- 8 mg/dL). It counts as functional. Conditions: route intraperitoneal.
The species named for test [7] is Mus musculus. Conditions: 10 mg/kg.
For test [8], the system named is Mus musculus. The test can be described thus: Antidiabetic activity in ob/ob mouse assessed as plasma cholesterol level at 10 mg/kg, ip measured on day 14 (RVb = 193 +/- 4 mg/dL). The settings on record: route intraperitoneal. It counts as functional.
For test [9], the target named is Receptor-type tyrosine-protein phosphatase F (Homo sapiens, UniProt P10586).
The species entered for test [10] is Mus musculus. Conditions: Blood, 10 mg/kg.
The test system of test [11] is Mus musculus. The test can be described thus: Antidiabetic activity in ob/ob mouse assessed as decrease in body weight at 10 mg/kg, po measured on day 15. It is filed as functional, organism-based. More on the design: dose 10 mg/kg.
Test [12] concerns Mus musculus. The test can be described thus: Antidiabetic activity in ob/ob mouse assessed as whole blood glucose at 10 mg/kg, po measured on day 10 (reference value: 139 +/- 8 mg/dL).
In test [13] the test system is Mus musculus. The test can be described thus: Antidiabetic activity in ob/ob mouse assessed as reduction in fed-state whole blood glucose at 10 mg/kg, po measured on day 7. It is filed as functional, organism-based. Further details: dose 10 mg/kg.

The structures appear in SMILES notation. Calls of active or inactive are those of the source. The calls are words filed in the database; no cut-off is given here.

Chain of Receptor-type tyrosine-protein phosphatase F (P10586 whole entry): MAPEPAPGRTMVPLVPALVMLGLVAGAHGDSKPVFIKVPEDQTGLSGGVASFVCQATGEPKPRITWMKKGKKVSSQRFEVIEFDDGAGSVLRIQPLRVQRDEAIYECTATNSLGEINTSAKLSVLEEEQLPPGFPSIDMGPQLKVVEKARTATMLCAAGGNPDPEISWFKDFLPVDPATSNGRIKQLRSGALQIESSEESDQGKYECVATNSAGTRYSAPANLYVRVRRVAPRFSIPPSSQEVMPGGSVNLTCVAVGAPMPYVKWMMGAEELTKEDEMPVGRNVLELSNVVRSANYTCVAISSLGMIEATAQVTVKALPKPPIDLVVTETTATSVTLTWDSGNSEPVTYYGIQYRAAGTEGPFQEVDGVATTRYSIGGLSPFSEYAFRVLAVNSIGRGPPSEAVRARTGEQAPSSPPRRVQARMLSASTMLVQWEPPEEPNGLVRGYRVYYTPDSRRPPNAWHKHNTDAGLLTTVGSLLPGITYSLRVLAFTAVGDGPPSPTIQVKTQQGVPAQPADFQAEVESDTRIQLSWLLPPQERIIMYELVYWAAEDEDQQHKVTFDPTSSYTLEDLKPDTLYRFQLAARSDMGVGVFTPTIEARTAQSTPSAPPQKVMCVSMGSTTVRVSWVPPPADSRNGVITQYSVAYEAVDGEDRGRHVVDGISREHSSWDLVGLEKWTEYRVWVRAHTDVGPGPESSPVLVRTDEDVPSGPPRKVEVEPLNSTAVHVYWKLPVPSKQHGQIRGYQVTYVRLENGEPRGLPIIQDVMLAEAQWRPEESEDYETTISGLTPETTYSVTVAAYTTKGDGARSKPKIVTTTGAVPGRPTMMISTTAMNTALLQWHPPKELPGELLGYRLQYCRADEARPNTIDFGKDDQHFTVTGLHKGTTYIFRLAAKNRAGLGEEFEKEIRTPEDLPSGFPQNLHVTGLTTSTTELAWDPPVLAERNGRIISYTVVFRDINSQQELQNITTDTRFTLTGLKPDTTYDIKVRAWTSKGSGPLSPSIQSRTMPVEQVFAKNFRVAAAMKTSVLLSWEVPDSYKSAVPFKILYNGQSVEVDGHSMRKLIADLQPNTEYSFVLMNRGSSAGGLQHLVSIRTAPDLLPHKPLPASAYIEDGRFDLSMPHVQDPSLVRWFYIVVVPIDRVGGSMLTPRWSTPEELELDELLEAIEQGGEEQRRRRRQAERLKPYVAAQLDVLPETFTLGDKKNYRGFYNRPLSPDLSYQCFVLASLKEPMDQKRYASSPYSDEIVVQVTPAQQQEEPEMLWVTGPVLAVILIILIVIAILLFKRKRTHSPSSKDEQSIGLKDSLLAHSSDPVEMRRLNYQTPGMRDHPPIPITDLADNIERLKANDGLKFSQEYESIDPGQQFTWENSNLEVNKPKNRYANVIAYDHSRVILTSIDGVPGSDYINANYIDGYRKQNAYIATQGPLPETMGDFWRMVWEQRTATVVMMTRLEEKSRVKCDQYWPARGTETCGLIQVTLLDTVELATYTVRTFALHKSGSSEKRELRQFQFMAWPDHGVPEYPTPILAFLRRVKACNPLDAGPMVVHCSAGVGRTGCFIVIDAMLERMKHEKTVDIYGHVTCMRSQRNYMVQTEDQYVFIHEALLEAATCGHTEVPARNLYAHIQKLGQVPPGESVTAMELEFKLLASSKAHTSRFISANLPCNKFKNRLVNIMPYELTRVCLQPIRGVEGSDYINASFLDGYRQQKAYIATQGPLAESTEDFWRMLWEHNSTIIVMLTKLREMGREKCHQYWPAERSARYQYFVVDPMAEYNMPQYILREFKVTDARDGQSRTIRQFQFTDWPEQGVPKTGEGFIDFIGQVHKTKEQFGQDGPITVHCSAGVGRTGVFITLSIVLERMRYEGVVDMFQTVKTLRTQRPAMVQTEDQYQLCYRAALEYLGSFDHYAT

With `O=C(O)c1cccc2c1oc1ccc(-c3csc(-c4ccc(N5CCCC5)cc4)n3)cc12`, the IC50 stood at 0.082 µM in test [1], 1.66 µM in test [2] and 2.99 µM in test [9]. Moreover, the Activity with Mus musculus [3] came to 93 mg/dL; in the test on Mus musculus [5], 124 mg/dL; in the test on Mus musculus [6] it was 93 mg/dL; in the test with Mus musculus [8], 138 mg/dL. Further, in the test listed under Mus musculus [4], the inhibition result was “inactive”. The inhibition result in the test listed under Mus musculus [7] and in the test filed under Mus musculus [10] was “Active” throughout.

`Cc1nc(-c2ccc(Cl)cc2)sc1OCCc1cc(C(O)(C(=O)O)C(F)(F)F)ccc1OCc1ccccc1` (stereo unspecified) registered an IC50 in test [1] of 3.2 µM.

Turning to `O=C(O)c1cccc2c1oc1ccc(-c3csc(-c4ccc(N5CCOCC5)cc4)n3)cc12`, the IC50 was determined as 0.28 µM in [1], 1.63 µM in test [2] and 2.94 µM in test [9].

As for `O=C(O)c1ccc(-c2nc(-c3ccc4oc5c(C(=O)O)cccc5c4c3)cs2)cc1`, the IC50 in [1] was 0.388 µM; in test [2], 2.1 µM; in test [9], 3.25 µM.

In the case of `O=C(O)c1cccc2c1oc1ccc(-c3csc(-c4ccc(N5CCCCC5)cc4)n3)cc12`, the results for the IC50 in test [1], in test [2] and in [9] were 0.121 µM, 2.07 µM and 2.07 µM, respectively.

As for `O=C(O)c1cccc2c1oc1ccc(-c3csc(-c4cc(Br)c(C(=O)[C@H](Cc5ccccc5)C(=O)O)c(Br)c4)n3)cc12`, the IC50 in test [1] stood at 0.177 µM; in test [2], 3.14 µM; in test [9], 3.57 µM.

In the case of `O=C(O)/C=C/c1ccc(-c2nc(-c3ccc4oc5c(C(=O)O)cccc5c4c3)cs2)cc1`, the IC50 in [1] was determined as 0.62 µM; in [2], 0.983 µM; in test [9], 1.98 µM.

For `Cc1ccc(-c2nc(-c3ccc4oc5c(C(=O)O)cccc5c4c3)cs2)cc1`, the values for the IC50 in test [1], in [2] and in [9] were 0.515 µM, 0.73 µM and 1.32 µM, respectively.

For `O=C(O)/C=C/c1cccc(-c2nc(-c3ccc4oc5c(C(=O)O)cccc5c4c3)cs2)c1`, the IC50 in test [1] was determined as 0.551 µM; in test [2], 0.794 µM; in [9] it was 2.07 µM.

Consider `CN(C)c1ccc(-c2nc(-c3ccc4oc5c(C(=O)O)cccc5c4c3)cs2)cc1`, for which the IC50 was 0.257 µM in test [1], 0.961 µM in [2] and 3.75 µM in test [9].

Consider `CCc1cc(C[C@H]2NC(=O)CN(CCCCOc3cccc(O)c3C(=O)OC)C2=O)ccc1N(C(=O)C(=O)O)c1ccccc1C(=O)O` [OXALYLAMINOBENZOIC ACID], for which the half-maximal inhibitory concentration (IC50) in test [1] was determined as 0.038 µM; in test [2] it was 0.136 µM; in [9], 0.41 µM. Further, the Ki in test [1] came to 0.018 µM; in test [2], 0.065 µM.

Turning to `O=C(O)c1cccc2c1oc1ccc(-c3csc(-c4ccc([N+](=O)[O-])cc4)n3)cc12`, the figures for the concentration for half-maximal inhibition (IC50) in [1], in test [2] and in [9] were 0.201 µM, 0.348 µM and 2.87 µM, respectively.

In the case of `O=C(O)c1cccc2c1oc1ccc(-c3csc(-c4ccc(I)cc4)n3)cc12`, the IC50 in test [1] stood at 0.395 µM; in test [2], 1.87 µM.

For `CC1CN(c2ccc(-c3nc(-c4ccc5oc6c(C(=O)O)cccc6c5c4)cs3)cc2)CC(C)O1` (stereo unspecified), the IC50 is 0.187 µM in [1], 1.43 µM in test [2] and 2.14 µM in test [9].

`CN(CCOc1ccc(CC2SC(=O)NC2=O)cc1)c1ccccn1.O=C(O)/C=C\C(=O)O` (stereo unspecified) [ROSIGLITAZONE MALEATE]: the inhibition entry with Mus musculus [11] is “inactive”. Further, the Activity with Mus musculus [12] was found to be 90 mg/dL. Further, the inhibition entry with Mus musculus [13] was “Active”.

For `Nc1ccc(-c2nc(-c3ccc4oc5c(C(=O)O)cccc5c4c3)cs2)cc1`, the half-maximal inhibitory concentration (IC50) in [1] stood at 0.185 µM; in [2], 0.693 µM.

Turning to `O=C(O)c1cccc2c1oc1ccc(-c3csc(-c4cccc(I)c4)n3)cc12`, the concentration for half-maximal inhibition (IC50) worked out at 0.425 µM in test [1], 1.61 µM in test [2] and 2.1 µM in test [9].

For orientation: IC50 means the concentration that inhibits the measured activity by half. The term Ki denotes the dissociation constant of the complex between target and ligand, obtained from inhibition or displacement.

Source of the values: ChEMBL document CHEMBL1240470, “Synthesis and evaluation of some novel dibenzo[b,d]furan carboxylic acids as potential anti-diabetic agents” (Eur J Med Chem, 2010).
